Reference: ChEMBL document CHEMBL1139362, “Discovery of human macrophage migration inhibitory factor (MIF)-CD74 antagonists via virtual screening” (J Med Chem, 2009)
The source made the active and inactive calls. No cut-off for these calls is given here.

Experiments:
[1] = molecular target: T1, MIF/CD74 (Macrophage migration inhibitory factor and HLA-DR antigens-associated invariant chain) (Homo sapiens) (UniProt P14174+P04233); test: (§1) Inhibition of human MIF-CD74 binding; format: protein assay
In short: (§2)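 Compounds pre-incubated 30 min at room temperature with biotinylated recombinant human MIF (2 ng/µl), then added to wells overnight at 4 °C. Bound MIF detected with streptavidin-alkaline phosphatase and p-nitrophenyl phosphate, A405 expressed as percent of MIF-alone wells. 10–12 concentrations spanning ~500-fold; at least three independent assays.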

[2] = molecular target: T2, Macrophage migration inhibitory factor (Homo sapiens) (UniProt P14174); test: (§3) Inhibition of human recombinant MIF tautomerase
T2 sequence (whole entry): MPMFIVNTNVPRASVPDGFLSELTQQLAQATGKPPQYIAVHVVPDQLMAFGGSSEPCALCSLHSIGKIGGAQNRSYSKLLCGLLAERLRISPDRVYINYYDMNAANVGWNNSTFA

[3] = molecular target: T3, MIF/CD74 (Macrophage migration inhibitory factor and HLA-DR antigens-associated invariant chain) (Homo sapiens, UniProt P04233+P14174); test: as §1; format: protein assay; in short: as §2
T3 sequence (P14174 whole entry): T2 sequence (whole entry)
T3 sequence (P04233 whole entry): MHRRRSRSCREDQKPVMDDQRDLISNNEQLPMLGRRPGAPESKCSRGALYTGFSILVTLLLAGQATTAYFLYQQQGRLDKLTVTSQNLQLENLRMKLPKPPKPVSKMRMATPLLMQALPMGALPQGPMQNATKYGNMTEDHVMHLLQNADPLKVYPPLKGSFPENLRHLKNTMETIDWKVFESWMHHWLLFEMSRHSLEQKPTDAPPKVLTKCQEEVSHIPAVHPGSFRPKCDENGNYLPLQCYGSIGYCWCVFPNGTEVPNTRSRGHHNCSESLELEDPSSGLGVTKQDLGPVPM

[4] = molecular target: T4, Macrophage migration inhibitory factor (Homo sapiens, UniProt P14174); test: as §3
T4 sequence (P14174 whole entry): T2 sequence (whole entry)

[5] = molecular target: T2, Macrophage migration inhibitory factor (Homo sapiens); test: Inhibition of human recombinant MIF tautomerase at 10 uM; design: scale not given: the % may be the effect or the level left
[6] = molecular target: T1, MIF/CD74 (Macrophage migration inhibitory factor and HLA-DR antigens-associated invariant chain) (Homo sapiens); test: Inhibition of human MIF-CD74 binding at 10 uM; format: protein assay; design: scale not given: the % may be the effect or the level left

Cc1ccc(-n2cnc3ccccc3c2=O)cc1Cl
Activity [1]: inactive

O=C(O)c1cc(-n2cnnc2)ccc1Cl
Activity [2]: inactive | IC50 [3]: 250 µM

Oc1csc(Cc2nc(-c3ccc(-c4ccccc4)cc3)cs2)n1
IC50 [4]: 300 µM | IC50 [3]: 65 µM

Cc1cc(C)c2ccc(C3=C(O)c4ccccc4C3=O)nc2c1O
Activity [1]: inactive

O=c1c2ccc(F)cc2sn1-c1ccc(Cl)cc1
Activity [1]: inactive

O=C(O)c1cccc(-n2ccnc2)c1
Activity [1]: inactive

CC(OC(=O)c1ccc(-c2ccc(O)cc2)cc1)C(=O)NCc1ccccc1 (stereo not given)
Activity [1]: inactive

O=C(Nc1cccc2ccccc12)C(=O)c1c[nH]c2ccccc12
Activity [1]: inactive

O=C(O)c1cccc(-c2cc[nH]n2)c1
Activity [5]: 30% | IC50 [3]: 15 µM

CC(C)(C)OC(=O)C[C@H]1CC(c2ccc(O)c(F)c2)=NO1 (racemic)
IC50 [4]: 0.55 µM

CCOc1cc(/C=C2\Oc3cc(O)ccc3C2=O)ccc1O
Activity [1]: inactive

O=C(O)COc1ccc2occ(C(=O)c3ccccc3)c2c1
IC50 [4]: 980 µM | IC50 [3]: 1500 µM

COC(=O)C[C@H]1CC(c2ccc(O)cc2)=NO1 (racemic)
Activity [2]: inactive | Activity [6]: 40%

N#C/C(=C\c1ccc(-c2ccccc2)cc1)c1ccccn1
Activity [1]: inactive

O=c1[nH]nc(-c2cccs2)cc1Cc1ccc(Cl)c(Cl)c1
IC50 [4]: 430 µM | IC50 [3]: 250 µM

OCc1nc2ccccc2n1Cc1ccc2ccccc2c1
Activity [1]: inactive

Oc1ccc2c(c1)oc1ccccc12
Activity [5]: 38% | IC50 [3]: 900 µM

Oc1c(C(Nc2cccc(F)c2)c2ccccn2)ccc2cccnc12 (stereo not given)
IC50 [4]: 530 µM | IC50 [3]: 2.5 µM

Oc1ccc(/C=C/c2ccc3cccc(O)c3n2)cc1
Activity [5]: 40% | IC50 [3]: 8 µM

CC(=O)Oc1ccc2nc(-c3cc4ccccc4o3)oc(=O)c2c1
IC50 [3]: 2.5 µM

O=c1oc2c(O)c(O)ccc2cc1-c1nc2ccccc2s1
Activity [1]: inactive

O=C(O)c1cc(-n2cnnn2)ccc1O
Activity [2]: inactive | IC50 [3]: 550 µM

O=C(c1cc2ccccc2o1)N1CCc2ccccc21
IC50 [3]: 4 µM

Ic1cc(-c2ccccc2)ncn1
Activity [1]: inactive

CC(=O)Nc1cccc2ccc(-c3cnc4ccccc4c3)nc12
Activity [1]: inactive
